ChEMBL document CHEMBL4513216, “Probing the Open Global Health Chemical Diversity Library for Multistage-Active Starting Points for Next-Generation Antimalarials” (ACS Infect Dis, 2020)

Experiment: Toxicity liver stage against HepG2, at 10uM
Type: cell-based
Design: test concentration 10 uM, cell line HepG2-A16-CD81EGFP
Details: human, HepG2-A16-CD81EGFP cells; read-out: INHIBITION
Method in brief: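 Uninfected HepG2-A16-CD81EGFP cells, 3 × 10^3 per well, 1536-well, plated on prespotted compound at 10 μM final, parasite-free screening media added to match infected plates; puromycin 10 μM positive, DMSO 0.5% negative; run in parallel with 48 h PbLuc assay at 37 °C, 5% CO2; viability by CellTiter-Glo luminescence, normalized to controls.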

Row | Structure (SMILES) | cytotoxicity at 10 µM
1 | CN(C)Cc1cc(CC2(NCc3ccc(C#N)cc3)COC2)no1 | -5.96%
2 | CN1CCN(c2ccc(NS(=O)(=O)c3ccc(Br)s3)cc2C(=O)O)CC1 | -4.5%
3 | c1ccc(CNc2nc(N3CCOCC3)nc3nccnc23)cc1 | 10.5%
4 | Cc1nn(C)cc1C1SCC(=O)Nc2c1c(O)nn2C(C)C (centres undefined) | 1.04%
5 | Cc1cc(CN2CCC(CNS(=O)(=O)c3ccccc3Cl)CC2)c(C)o1 | 9.51%
6 | CCN1CCN(C(=O)Cn2nc(C(F)(F)F)c(Br)c2C2CC2)CC1 | -8.78%
7 | CC1(C)CC2(CCO1)NC(=O)c1cc(Br)ccc1-n1nnnc12 (centres undefined) | 5.97%
8 | Cc1ccc(CNC(=O)c2nn(C)c3c2CS(=O)(=O)CC3)o1 | 6.14%
9 | COc1ccccc1CNC(=O)Cn1ncc2c1c(C)nn2C | 10.6%
10 | Cc1nn(C)cc1CN1CCc2nc3sccc3c(=O)n2CC1 | -1.87%
11 | CC1(C)O[C@@](C)([C@H]2CC3(CCN(c4cnccn4)CC3)CO2)CC[C@@H]1O | 5.53%
12 | CN(c1cccnn1)[C@@H]1CC[C@@H]2CN(Cc3cccc(C(=O)O)c3)C[C@@H]21 | 6.17%
13 | Cn1nccc1C(=O)N1CCC(c2ncc(Cl)cc2S(C)(=O)=O)CC1 | 7.91%
14 | Cc1cnc(CC2COCCN(C(=O)CN3CCCCC3)C2)cn1 (centres undefined) | -3.22%
15 | Cc1cc(-c2cnc(C(C)C)nc2CN(C)C(=O)c2ccccn2)on1 | 2.47%
16 | COCCC(=O)N1CCCC(c2noc3nc(C)cc(C(F)(F)F)c23)C1 (centres undefined) | -19.9%
17 | CCc1c(C)nc(C2CCCN2C(=O)c2cc(C)no2)nc1O (centres undefined) | -5.75%
18 | Cc1cccc(CN2CCC(c3nnsc3S(C)(=O)=O)CC2)n1 | -8.69%
19 | C=Cn1ncc(CN2C[C@@H]3CCCN3C[C@@H]2CCSC)c1C | 0.026%
20 | c1ncc(Nc2nccc(C3CCCCN3CC3CCCCC3)n2)cn1 (centres undefined) | 3.32%
21 | CN(Cc1ccc(F)cc1)CC1(O)CCN(C(=O)c2cccn2C)C1 (centres undefined) | -3.19%
22 | CS(=O)(=O)NC1CCN(Cc2coc(-c3ccccc3)n2)CC1 | -43.3%

Row | Structure (SMILES) | cytotoxicity at 10 µM
23 | CC(NCc1nnc2n1CCCC2)c1nc(C(C)(C)C)no1 (centres undefined) | -39.2%
24 | CSC1(CNC(=O)NCc2sccc2C)CCOCC1 | -49.6%
25 | CCOc1ccc(Cl)c(C(=O)NC(Cc2ccccc2)C(N)=O)n1 (centres undefined) | 15.4%
26 | CCOc1ncccc1CNS(=O)(=O)c1ccc2c(c1)CCC2 | 13.3%
27 | COc1ccc(CNC2CCc3ncnn3C2)cc1OCC1CC1 (centres undefined) | -8.74%
28 | CC(O)(CNC(=O)NCCc1ccc2c(c1)CCO2)c1ccsc1 (centres undefined) | 7.4%
29 | Cc1ccoc1C(=O)NCC(c1ccccc1Cl)N1CCOCC1 (centres undefined) | 8.21%
30 | Cc1nc(C(=O)N(C)C)nn1-c1ccccc1C(C)C | -0.665%
31 | CCNC(=O)NC(=O)C(C)N1CCCc2cc(OC)ccc2C1 (centres undefined) | 9.86%
32 | Cc1ncc(CN(C)c2nc3c(cnn3C(C)(C)C)c(=O)[nH]2)s1 | -19.2%
33 | Cc1nc(C(C)(C)C)sc1C(=O)NCCn1ccnc1 | -0.586%
34 | CN(Cc1nnc2n1CCC2)S(=O)(=O)c1cc(Br)ccc1Br | 0.392%
35 | Cn1cnnc1C1CCCN1C(=O)Nc1cccc(OC(F)F)c1 (centres undefined) | 8.25%
36 | Cc1cc(NC(=O)C(C)Nc2ccn(Cc3ccccn3)n2)on1 (centres undefined) | -2.06%
37 | CNC(=O)CC1CCN(C(=O)NCc2coc3ccccc23)CC1 | -11.4%
38 | O=S(=O)(Cc1ccc(F)cc1)NCCc1nnc2n1CCC2 | 17.2%
39 | CCOC(=O)CCNC(=O)c1cc(Cl)cc2cccnc12 | 15%
40 | O=C(NCC(CO)Cc1cccc(OC(F)(F)F)c1)c1cnccn1 (centres undefined) | 7.66%
41 | Cc1ccc(CS(=O)(=O)Cc2nc(N)nc(N(C)C)n2)cc1 | 3.13%
42 | CC(C)(C)c1cnc(CN2CCC(NC(=O)C3CCOCC3)CC2)o1 | -11.9%
43 | O=C(NCc1ccncc1)N(Cc1ccccc1F)C1CC1 | -3.32%
44 | CC(=O)N1CCCN(Cc2csc(-c3ncccn3)n2)CC1 | 7.08%

Row | Structure (SMILES) | cytotoxicity at 10 µM
45 | CCn1cnnc1C1CCN(C(=O)c2ccc3cc[nH]c3c2)CC1 | 5.16%
46 | CS(=O)(=O)NC1CCc2[nH]c(=O)ccc2C1 (centres undefined) | 3.46%
47 | CN1CCN(Cc2cn3c(n2)CN(Cc2cccnc2)CC3)CC1 | 5.25%
48 | CN1CC(=O)N(c2cccc(F)c2)CC12CCNC2 (centres undefined) | 6.23%
49 | Cc1cc(C)c2c(N3CCC(C(=O)N4CCOCC4)CC3)ncnc2n1 | -11.1%
50 | Cc1nc(-c2ccncc2)ncc1C(C)NC(=O)CN1CCOC1=O (centres undefined) | 3.11%
51 | COc1ccccc1CCc1nc(CC2CCN(C)CC2)no1 | 7.71%
52 | CCNC(=O)c1ccnc(N2CCCC(COc3ccccc3C)C2)c1 (centres undefined) | 2.08%
53 | CN(Cc1cccc2ncccc12)C(=O)CCn1ccc(=O)[nH]c1=O | -134%
54 | c1ccc(CN(Cc2ncc[nH]2)Cc2nccs2)cc1 | 6.35%
55 | CCCc1nc(N2CCCN(c3ncccn3)CC2)c2cnn(C)c2n1 | -1.18%
56 | COc1ccc(CN(C)C2CCN(S(C)(=O)=O)CC2)c2cccnc12 | 98.9%
57 | N#CC1(c2ccccc2)CCN(C(=O)C2CCCN(C(N)=O)C2)CC1 (centres undefined) | -22.2%
58 | COCCc1ncc(CN2C[C@H](C3CC3)[C@@H](N)C2)cn1 | -42%
59 | CS(=O)(=O)NCC(=O)N[C@H]1CN(c2cnccn2)C[C@@H]1C1CC1 | -7.24%
60 | CN(C)CC1(O)CCN(C(=O)c2cnc(-c3cccnc3)nc2)C1 (centres undefined) | 5.75%
61 | CCc1cc(N2CCN3CCCCC3C2)n2nccc2n1 (centres undefined) | -1.12%
62 | CCC(C)N(Cc1cnc(NC(C)C)nc1)Cc1ccsc1 (centres undefined) | 3.84%
63 | C[C@@H]1CN(C(=O)c2cc(Cn3cnc4ccccc43)on2)C[C@H](C)O1 | 1.69%
64 | CN(Cc1ccon1)C1CCN(c2cccc(-c3cscn3)c2)CC1 | -3.96%
65 | Cc1cccc2[nH]c(C3CCN(C(=O)c4ccc[nH]4)CC3)nc12 | 6.01%
66 | O=c1cc(-c2cccnc2)nc(-c2ccc(CN3CC[C@H](O)C3)cc2)[nH]1 | 3.98%

Row | Structure (SMILES) | cytotoxicity at 10 µM
67 | CCNC(=O)[C@@H]1C[C@H](N)CN1C(=O)CCc1ccc(C)c(C)c1 | 3.45%
68 | COc1ccc(CN(CC2CCCO2)C(=O)CN2CCCCC2=O)cc1 (centres undefined) | -0.645%
69 | COc1cccc(-c2nc3c([nH]2)CC(C)(C)CNC3=O)c1OC | -5.82%
70 | O=C(CCNCc1cc(O)c2cc(F)ccc2n1)N1CCCC1 | -49.3%
71 | CCOc1ccc(Cc2c(O)nc(SC)n(-c3ccccc3)c2=O)cc1 | 4.04%
72 | COc1ccc(CN2CCN(CC3CC3)[C@@H]3CS(=O)(=O)C[C@@H]32)cc1O | -0.931%
73 | CC(O)c1cn(CC2CCN(C(=O)c3cscn3)CC2)nn1 (centres undefined) | 1.83%
74 | COc1cc2c(cc1OC)CN(Cc1ncccc1C(=O)O)CC2 | 5.31%
75 | CCCc1nnc(N2CCC(C3CCN(C)CC3)CC2)o1 | -11.7%
76 | CN(CCNC(=O)c1cccnc1)S(C)(=O)=O | -0.102%
77 | Cc1cc(F)ccc1OC1(C(=O)O)CCN(Cc2cccnc2)CC1 | 1.87%
78 | Cc1ncsc1CCN(C)C(=O)CN1CCCCCC1=O | -7.67%
79 | COc1ccc(OC2CCN(C(=O)c3cnc(C)s3)CC2)cc1 | -18%
80 | Cc1ccc(-c2ccnc(N3CCC4(CC3)CNC(=O)O4)n2)c(C)n1 | -6.93%
81 | N#Cc1nccnc1N1CCN(CCOCc2ccccc2)CC1 | -18.4%
82 | CCn1ccnc1CN1CCC(Oc2ccccc2F)(C(=O)O)CC1 | 6.84%
83 | Cc1nc(C)c(Cn2ccnc2-c2cc(CN(C)C)cs2)s1 | 1.99%
84 | CN(C)[C@H]1CN(C(=O)CCc2cccc(F)c2)C[C@@H]1C1CC1 | -1.1%
85 | COc1ccc(C(=O)n2nc(C)c(C)c2C)cc1 | 6.06%
86 | Cc1ccc2[nH]nc(C(=O)NCC3CCN(Cc4c[nH]cn4)C3)c2c1 (centres undefined) | -15.1%
87 | NC(=O)COc1cccc(C(=O)Nc2cnc3n2CCCC3)c1 | 18.2%
88 | O=C1O[C@@H]2CN(Cc3cccc(F)c3)C[C@@H]2N1CCCN1CCOCC1 | -9.9%

Row | Structure (SMILES) | cytotoxicity at 10 µM
89 | CS(=O)(=O)N1CCCC(C(=O)Nc2cnn(Cc3ccc(F)cc3)c2)C1 (centres undefined) | -3.64%
90 | CCOCCCNC(=O)Cc1cccs1 | -10.2%
91 | CCNC(=O)C1CCN(Cn2nc(-c3ccc(F)cc3)oc2=O)CC1 | -4.71%
92 | Cc1nccn1-c1cc(CNC(=O)CC2CCCO2)ccn1 (centres undefined) | 0.491%
93 | CCOc1ccc(C(=O)N2CCCC2c2cnn(C)c2)cn1 (centres undefined) | -3.71%
94 | CC(=O)NCCNC(=O)c1cnc(C(C)(C)C)s1 | -2.17%
95 | COCCN1CCC(CNC(=O)C2(c3cccc(Cl)c3)CC2)C1 (centres undefined) | -6.63%
96 | CCc1cnc(CN(C(C)=O)C2CCN(CC(=O)N3CCCC3)C2)o1 (centres undefined) | -6.63%
97 | Cc1ccccc1OCCN1CCN(Cc2cnn(CCO)c2)CC1 | -17.9%
98 | CC(C)c1n[nH]c(C2CN(C(=O)C3=COCC3)CCO2)n1 (centres undefined) | -7.99%
99 | c1ccc(Cc2noc(CNC3CCc4ncnn4C3)n2)cc1 (centres undefined) | -5.99%
100 | Cc1csc(N2CCN(C(=O)CCC(=O)c3ccc(C)s3)CC2)n1 | -3.09%
101 | Cc1cc(C)n(CC2CCCN2Cc2c(C)noc2C)n1 (centres undefined) | -4.08%
102 | CCc1nc(C2CCCN2C(=O)CCn2cncn2)no1 (centres undefined) | -5.63%
103 | Cc1nc(O)cc(C2CCN(Cc3ccc(F)c(F)c3)C2)n1 (centres undefined) | -11.3%
104 | Fc1cnc(N2CCC3(CC2)CC(OCc2cccnc2)CO3)nc1 (centres undefined) | 2.25%
105 | CCO[C@@H]1CO[C@@]2(CCCN(S(=O)(=O)c3cccnc3)C2)C1 | -0.156%
106 | Cc1ccc(CN2CC[C@H]3[C@H]2CC(=O)N3c2cccnc2)o1 | 5.67%
107 | Cc1cccc(CN2CC3(CCN(C(=O)N(C)C)CC3)OCC2=O)n1 | -3.88%
108 | Fc1ccccc1CO[C@@H]1C[C@H]2CN(c3ncccn3)CCN2C1 | 1.09%
109 | CC(=O)N1CCC2(CC1)CN(C(=O)[C@@H]1CSCN1)c1ccc(Cl)cc12 | -1.91%
